Laboratory results reported in ChEMBL document CHEMBL3992537, “Design, Synthesis, and Biological Evaluation of Small, High-Affinity Siglec-7 Ligands: Toward Novel Inhibitors of Cancer Immune Evasion” (J Med Chem, 2017).
Activity calls are given as the source filed them. The calls are words filed in the database; no cut-off is given here.

Key:
[1] = molecular target: T1, Sialic acid-binding Ig-like lectin 7 (Homo sapiens, UniProt Q9Y286); assay: Binding affinity to human IgG1-fused Siglec-7-Fc assessed as inhibition of Siglec-7-Fc binding to RBC preincubated for 10 mins followed by RBC addition measured after 20 mins by FACS analysis relative to sodium (4S,5R,6R)-5-acetamido-4-hydroxy-2-methoxy-6-((1R,2R)-1,2,3 trihydroxypropyl)tetrahydro-2H-pyran-2-carboxylate
How it was run: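 RBC flow-cytometry competition as above: Siglec-7-Fc 0.2 μg/mL with ligand 10 min at RT, then RBCs 20 min on ice, detected by anti-Fc-biotin/streptavidin-PE MFI. The reference ligand α-Me Neu5Ac is run in the same test. Relative inhibitory potency is calculated intra-test against it to offset inter-test variation from fresh RBCs.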

[2] = molecular target: Sialic acid-binding Ig-like lectin 9 (Homo sapiens) (UniProt Q9Y336); assay: Binding affinity to human IgG1-fused Siglec-9-Fc assessed as inhibition of Siglec-9-Fc binding to K562 cells preincubated for 10 mins followed by K562 cell addition measured after 20 mins by FACS analysis
How it was run: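 Human IgG1-fused Siglec-9-Fc is preincubated with inhibitor dilutions, then co-incubated with K562 cells instead of RBCs. Later steps follow the RBC assay: anti-Fc-biotin and streptavidin-PE detection, fixation, and flow cytometry. Inhibition is calculated from MFI as for RBCs. At least three independent experiments.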

[3] = molecular target: T1, Sialic acid-binding Ig-like lectin 7; assay: Ratio of 3'sialyllactose Kd to relative inhibitory potency of test compound for human IgG1-fused Siglec-7-Fc by ELISA
How it was run: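 The Kd value is extrapolated by dividing the known Kd of 3′sialyllactose by the ELISA relative inhibitory potency. The ELISA uses plate-bound 6′sialyl-LacNAc-polyacrylamide with AP-precomplexed Siglec-7-Fc, 2.5 h at 37 °C, read at 405 nm.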

[4] = Cytotoxicity against human NK cells assessed as viable cells up to 10 mM; assay type: cell-based; details: nk cell
How it was run: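 Human NK cells are isolated by negative selection from PBMCs and prestimulated 24 h with 100 IU/mL IL-2. They are then incubated 24 h with the Siglec-7 inhibitor at concentrations up to 10 mM. Viability is assessed by live–dead staining and flow cytometry.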

[5] = molecular target: T1, Sialic acid-binding Ig-like lectin 7; assay: Binding affinity to human IgG1-fused Siglec-7-Fc assessed as inhibition of Siglec-7-Fc binding to RBC preincubated for 10 mins followed by RBC addition measured after 20 mins by FACS analysis
How it was run: (§1)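 Siglec-7-Fc (human IgG1 fusion), 0.2 μg/mL, premixed 10 min at RT in PBS with inhibitor dilution series. The mix is then added to pelleted freshly isolated human RBCs (0.1% suspension) for 20 min on ice. Bound Fc is detected with biotin goat anti-human Fc (10 μg/mL) and streptavidin-PE, then formaldehyde-fixed and read by flow cytometry. % inhibition is from MFI, with unstained RBCs as 100% and no inhibitor as 0%. IC50 derived.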

[6] = molecular target: T1, Sialic acid-binding Ig-like lectin 7; assay: Binding affinity to human IgG1-fused Siglec-7-Fc measured after 2.5 hrs by ELISA relative to 3'sialyllactose
How it was run: (§2)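 Streptavidin-coated plates carry 4 μg/mL biotinylated 6′sialyl-N-acetyllactosamine-polyacrylamide and are BSA-blocked. Ligand 10-fold dilutions (1 mM to 1 × 10⁻⁵ mM, PBS) and hSiglec7-Fc precomplexed with AP anti-human IgG are added for 2.5 h at 37 °C. Plates are developed with p-nitrophenyl phosphate (pH 9.8) and read at 405 nm for IC50. 3′- and 6′-sialyllactose serve as references for relative potency.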

K562 = assay: Cytotoxicity against human K562 cells assessed as viable cells; assay type: cell-based
[7] = Cytotoxicity against human MEL1106 cells assessed as viable cells; assay type: cell-based
[8] = molecular target: T1, Sialic acid-binding Ig-like lectin 7; assay: Binding affinity to human IgG1-fused Siglec-7-Fc measured after 2.5 hrs by ELISA; how it was run: as §2
[9] = molecular target: T1, Sialic acid-binding Ig-like lectin 7; assay: Binding affinity to human IgG1-fused Siglec-7-Fc; how it was run: as §1

T1 sequence (Q9Y286 whole entry, the tested form may be a part): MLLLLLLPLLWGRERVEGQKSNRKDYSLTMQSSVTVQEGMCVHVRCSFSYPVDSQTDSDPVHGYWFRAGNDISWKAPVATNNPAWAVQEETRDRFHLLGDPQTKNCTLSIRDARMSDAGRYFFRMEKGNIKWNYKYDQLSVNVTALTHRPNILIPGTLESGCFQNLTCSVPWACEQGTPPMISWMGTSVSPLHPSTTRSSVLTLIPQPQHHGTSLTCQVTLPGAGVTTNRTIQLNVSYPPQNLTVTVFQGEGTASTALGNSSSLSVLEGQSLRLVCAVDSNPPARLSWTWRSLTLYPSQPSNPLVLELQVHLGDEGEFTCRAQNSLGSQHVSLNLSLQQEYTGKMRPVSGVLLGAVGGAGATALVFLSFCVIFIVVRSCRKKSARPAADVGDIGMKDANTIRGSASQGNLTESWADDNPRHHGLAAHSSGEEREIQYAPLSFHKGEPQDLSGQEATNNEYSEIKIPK
Sequence of Sialic acid-binding Ig-like lectin 9 (Homo sapiens) (Q9Y336 whole entry, the tested form may be a part): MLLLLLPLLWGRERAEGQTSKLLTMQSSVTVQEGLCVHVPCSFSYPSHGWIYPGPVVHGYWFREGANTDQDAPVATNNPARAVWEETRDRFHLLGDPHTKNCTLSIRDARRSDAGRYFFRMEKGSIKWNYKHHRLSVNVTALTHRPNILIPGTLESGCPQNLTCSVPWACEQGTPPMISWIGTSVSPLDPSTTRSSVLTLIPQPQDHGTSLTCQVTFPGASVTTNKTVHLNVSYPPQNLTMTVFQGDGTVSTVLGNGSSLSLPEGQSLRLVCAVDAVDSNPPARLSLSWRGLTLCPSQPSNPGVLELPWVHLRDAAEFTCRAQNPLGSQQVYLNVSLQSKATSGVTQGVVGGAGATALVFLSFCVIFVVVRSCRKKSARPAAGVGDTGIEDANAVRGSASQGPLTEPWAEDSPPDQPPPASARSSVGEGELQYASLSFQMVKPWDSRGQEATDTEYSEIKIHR

fold change (FC) [1]	Compound	also measured
< 1.5	COC1(C(=O)O)C[C@H](O)[C@@H](NC(C)=O)[C@H]([C@H](O)[C@H](O)CNC(=O)c2ccc(-c3ccccc3)cc2)O1 (some centres undefined)	
4.1	COC1(C(=O)O)C[C@H](O)[C@@H](NC(C)=O)[C@H]([C@H](O)[C@H](O)CNC(=O)C(N)=O)O1 (some centres undefined)	
58	COC1(C(=O)O)C[C@H](O)[C@@H](NC(C)=O)[C@H]([C@H](O)[C@H](O)CNC(=O)C(=O)Nc2ccccc2)O1 (some centres undefined)	
33	CC(=O)N[C@H]1[C@H]([C@H](O)[C@H](O)CNS(=O)(=O)O)O[C@@](OCCCn2cc(-c3ccc(-c4ccccc4)cc3)nn2)(C(=O)O)C[C@@H]1O	
< 1.5	COC1(C(=O)O)C[C@H](O)[C@@H](NC(C)=O)[C@H]([C@H](O)[C@H](O)CNC(=O)c2ccccc2)O1 (some centres undefined)	
0.6	CC(=O)N[C@H]1[C@H]([C@H](O)[C@H](O)CNC(=O)Cc2ccccc2)O[C@@](OCCCn2cc(-c3ccc(-c4ccccc4)cc3)nn2)(C(=O)O)C[C@@H]1O	
< 1.5	COC1(C(=O)O)C[C@H](O)[C@@H](NC(C)=O)[C@H]([C@H](O)[C@H](O)CNC(=O)Cc2cccc3ccccc23)O1 (some centres undefined)	
10	COC1(C(=O)O)C[C@H](O)[C@@H](NC(C)=O)[C@H]([C@H](O)[C@H](O)CNC(=O)Cc2ccccc2)O1 (some centres undefined)	
152	CC(=O)N[C@H]1[C@H]([C@H](O)[C@H](O)CO)O[C@@](OCCCn2cc(-c3ccc(-c4ccccc4)cc3)nn2)(C(=O)O)C[C@@H]1O	IC50 [5]: 53 µM
3.5	CC(=O)N[C@H]1[C@H]([C@H](O)[C@H](O)CNC(=O)C(N)=O)O[C@@](OCCCn2cc(-c3ccc(-c4ccccc4)cc3)nn2)(C(=O)O)C[C@@H]1O	
8.2	COC1(C(=O)O)C[C@H](O)[C@@H](NC(C)=O)[C@H]([C@H](O)[C@H](O)CNC(=O)Cc2ccc3ccccc3c2)O1 (some centres undefined)	
< 1.5	COC1(C(=O)O)C[C@H](O)[C@@H](NC(C)=O)[C@H]([C@H](O)[C@H](O)CNC(=O)CC23CC4CC(CC(C4)C2)C3)O1 (some centres undefined)	
4.5	COC1(C(=O)O)C[C@H](O)[C@@H](NC(C)=O)[C@H]([C@H](O)[C@H](O)CNC(=O)Cc2ccc(-c3ccccc3)cc2)O1 (some centres undefined)	
< 1	COC1(C(=O)O)C[C@H](O)[C@@H](NC(C)=O)[C@H]([C@H](O)[C@H](O)CNC(=O)Nc2ccccc2)O1 (some centres undefined)	
0.33	CCCS(=O)(=O)NC[C@@H](O)[C@@H](O)[C@@H]1O[C@@](OCCCn2cc(-c3ccc(-c4ccccc4)cc3)nn2)(C(=O)O)C[C@H](O)[C@H]1NC(C)=O	
3.6	CC(=O)N[C@H]1[C@H]([C@H](O)[C@H](O)CNC(=O)C(=O)O)O[C@@](OCCCn2cc(-c3ccc(-c4ccccc4)cc3)nn2)(C(=O)O)C[C@@H]1O	
< 1.5	COC1(C(=O)O)C[C@H](O)[C@@H](NC(C)=O)[C@H]([C@H](O)[C@H](O)CNC(=O)CC2CCCCC2)O1 (some centres undefined)	
< 0.5	CCCNC[C@@H](O)[C@@H](O)[C@@H]1O[C@@](OCCCn2cc(-c3ccc(-c4ccccc4)cc3)nn2)(C(=O)O)C[C@H](O)[C@H]1NC(C)=O	
0.73	CC(=O)NC[C@@H](O)[C@@H](O)[C@@H]1O[C@@](OCCCn2cc(-c3ccc(-c4ccccc4)cc3)nn2)(C(=O)O)C[C@H](O)[C@H]1NC(C)=O	

Further lines, the molecule ahead of its results:

Compound	fold change (FC) [1]	also measured
CC(=O)N[C@H]1[C@H]([C@H](O)[C@H](O)CS)O[C@@](OCCCn2cc(-c3ccc(-c4ccccc4)cc3)nn2)(C(=O)O)C[C@@H]1O	0.52	
CC(=O)N[C@H]1[C@H]([C@H](O)[C@H](O)CN)O[C@@](OCCCn2cc(-c3ccc(-c4ccccc4)cc3)nn2)(C(=O)O)C[C@@H]1O	0.24	
CC(=O)N[C@H]1[C@H]([C@H](O)[C@H](O)CNS(=O)(=O)c2cccc3c(N(C)C)cccc23)O[C@@](OCCCn2cc(-c3ccc(-c4ccccc4)cc3)nn2)(C(=O)O)C[C@@H]1O	0.09	
CC(=O)N[C@H]1[C@H]([C@H](O)[C@H](O)CNS(=O)(=O)NS(N)(=O)=O)O[C@@](OCCCn2cc(-c3ccc(-c4ccccc4)cc3)nn2)(C(=O)O)C[C@@H]1O	1	
CC(=O)N[C@H]1[C@H]([C@H](O)[C@H](O)CNS(N)(=O)=O)O[C@@](OCCCn2cc(-c3ccc(-c4ccccc4)cc3)nn2)(C(=O)O)C[C@@H]1O	0.45	
CC(=O)N[C@H]1[C@H]([C@H](O)[C@H](O)CNS(=O)(=O)c2ccccc2)O[C@@](OCCCn2cc(-c3ccc(-c4ccccc4)cc3)nn2)(C(=O)O)C[C@@H]1O	0.49	
CC(=O)N[C@H]1[C@H]([C@H](O)[C@H](O)CNS(C)(=O)=O)O[C@@](OCCCn2cc(-c3ccc(-c4ccccc4)cc3)nn2)(C(=O)[O-])C[C@@H]1O.[Na+]	3120	inhibition [2]: Active; Ratio [3]: 4.8; Activity [4]: Non-Toxic; IC50 [5]: 2.6 µM; fold change (FC) [6]: 141; Activity (K562): Non-Toxic; Activity [7]: Non-Toxic; IC50 [8]: 260 µM
CC(=O)N[C@H]1[C@H]([C@H](O)[C@H](O)CNc2c(O)c(=O)c2=O)O[C@@](OCCCn2cc(-c3ccc(-c4ccccc4)cc3)nn2)(C(=O)O)C[C@@H]1O	0.28	
CC(=O)N[C@H]1[C@H]([C@H](O)[C@H](O)CNC(=O)C(=O)Nc2ccccc2)O[C@@](OCCCn2cc(-c3ccc(-c4ccccc4)cc3)nn2)(C(=O)O)C[C@@H]1O	6.8	
CC(=O)N[C@H]1[C@H]([C@H](O)[C@H](O)CNS(=O)(=O)C(F)(F)F)O[C@@](OCCCn2cc(-c3ccc(-c4ccccc4)cc3)nn2)(C(=O)O)C[C@@H]1O	0.41	
CC(=O)N[C@H]1[C@H]([C@H](O)[C@H](O)CNS(=O)(=O)Cc2ccccc2)O[C@@](OCCCn2cc(-c3ccc(-c4ccccc4)cc3)nn2)(C(=O)O)C[C@@H]1O	0.17	
CC(=O)N[C@H]1[C@H]([C@H](O)[C@@H](C)O)O[C@@](OCCCn2cc(-c3ccc(-c4ccccc4)cc3)nn2)(C(=O)O)C[C@@H]1O	0.15	
CC(=O)N[C@H]1[C@H]([C@H](O)[C@H](O)CO)O[C@@](OC[C@H]2O[C@@H](O[C@H]3[C@H](O)[C@@H](O)[C@H](O)O[C@@H]3CO)[C@H](O)[C@@H](O)[C@H]2O)(C(=O)O)C[C@@H]1O		fold change (FC) [6]: 1.4; Kd [9]: 240 µM; IC50 [8]: 25600 µM
CC(=O)N[C@H]1[C@H]([C@H](O)[C@H](O)CNS(=O)(=O)NC(=O)OCc2ccccc2)O[C@@](OCCCn2cc(-c3ccc(-c4ccccc4)cc3)nn2)(C(=O)O)C[C@@H]1O	0.27	
COC1(C(=O)O)C[C@H](O)[C@@H](NC(C)=O)[C@H]([C@H](O)[C@H](O)CO)O1 (some centres undefined)		IC50 [5]: 8070 µM
CC(=O)N[C@H]1[C@H]([C@H](O)[C@H](O)CO)O[C@@](O[C@H]2[C@@H](O)[C@@H](CO)O[C@@H](O[C@H]3[C@H](O)[C@@H](O)[C@H](O)O[C@@H]3CO)[C@@H]2O)(C(=O)O)C[C@@H]1O		Kd [9]: 680 µM; IC50 [8]: 36900 µM
CC(=O)N[C@H]1[C@H]([C@H](O)[C@H](O)CNCc2ccccc2)O[C@@](OCCCn2cc(-c3ccc(-c4ccccc4)cc3)nn2)(C(=O)O)C[C@@H]1O	< 0.5	
CCS(=O)(=O)NC[C@@H](O)[C@@H](O)[C@@H]1O[C@@](OCCCn2cc(-c3ccc(-c4ccccc4)cc3)nn2)(C(=O)O)C[C@H](O)[C@H]1NC(C)=O	5210	Ratio [3]: 4.2; IC50 [5]: 1.6 µM; fold change (FC) [6]: 161; IC50 [8]: 230 µM
CCCCS(=O)(=O)NC[C@@H](O)[C@@H](O)[C@@H]1O[C@@](OCCCn2cc(-c3ccc(-c4ccccc4)cc3)nn2)(C(=O)O)C[C@H](O)[C@H]1NC(C)=O	0.16	
